Test results: ChEMBL document CHEMBL1268887, “2-Hexadecynoic acid inhibits plasmodial FAS-II enzymes and arrests erythrocytic and liver stage Plasmodium infections” (Bioorg Med Chem, 2010)
In brackets after ≈: the same amount, converted by molar mass.

Legend:
[1] = molecular target: T1, Enoyl-acyl-carrier protein reductase (Plasmodium falciparum, UniProt Q965D5); experiment: Inhibition of Plasmodium falciparum FabI by spectrophotometric analysis
T1 sequence (Q965D5 whole entry): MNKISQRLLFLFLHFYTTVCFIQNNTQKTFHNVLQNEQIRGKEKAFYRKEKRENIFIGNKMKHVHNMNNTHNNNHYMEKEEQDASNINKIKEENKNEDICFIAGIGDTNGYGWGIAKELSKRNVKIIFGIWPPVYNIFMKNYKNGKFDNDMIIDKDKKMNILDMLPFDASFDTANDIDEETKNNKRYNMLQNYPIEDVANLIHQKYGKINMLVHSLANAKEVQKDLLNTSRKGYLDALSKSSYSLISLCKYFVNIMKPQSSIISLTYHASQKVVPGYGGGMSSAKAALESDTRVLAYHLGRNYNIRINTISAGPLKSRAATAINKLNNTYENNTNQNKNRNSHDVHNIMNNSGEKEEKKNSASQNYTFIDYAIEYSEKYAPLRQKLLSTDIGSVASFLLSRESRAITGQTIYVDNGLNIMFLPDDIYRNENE

Plasmodium falciparum [2] = experiment: Antimalarial activity against erythrocytic stages of chloroquine and pyrimethamine-resistant Plasmodium falciparum K1 assessed as [3H]hypoxanthine incorporation after 48 hrs by liquid scintillation counting; assay type: functional, organism-based
Summary of the method: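 K1 parasites in RPMI 1640 with 5% Albumax, no hypoxanthine, given serial dilutions; 48 h at 37 °C under reduced oxygen, then 0.5 μCi [3H]-hypoxanthine added for a further 24 h. Harvested on glass-fibre filters and counted. Counts per well expressed as percentage of untreated controls; IC50 read from plotted dose-response curves. Chloroquine as standard.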

Leishmania donovani = experiment: Leishmanicidal activity against axenic amastigotes of Leishmania donovani MHOM/ET/67/L82 after 72 hrs; assay type: functional, organism-based; conditions: MHOM/ET/67/L82, 72 h
[3] = system: Trypanosoma brucei rhodesiense; experiment: Trypanocidal activity against bloodstream form of Trypanosoma brucei rhodesiense STIB 900 after 72 hrs; assay type: functional, organism-based; conditions: STIB 900, 72 h
Trypanosoma cruzi = experiment: Trypanocidal activity against intracellular amastigotes of Trypanosoma cruzi Tulahuen C2C4 expressing LacZ gene infected in rat L6 cells after 96 hrs; assay type: functional, organism-based; conditions: Tulahuen C2C4, L6, 96 h
[4] = molecular target: T2, 3-oxoacyl-acyl-carrier protein reductase (Plasmodium falciparum, UniProt Q965D6); experiment: Inhibition of Plasmodium falciparum FabG by spectrophotometric analysis
T2 sequence (Q965D6 whole entry): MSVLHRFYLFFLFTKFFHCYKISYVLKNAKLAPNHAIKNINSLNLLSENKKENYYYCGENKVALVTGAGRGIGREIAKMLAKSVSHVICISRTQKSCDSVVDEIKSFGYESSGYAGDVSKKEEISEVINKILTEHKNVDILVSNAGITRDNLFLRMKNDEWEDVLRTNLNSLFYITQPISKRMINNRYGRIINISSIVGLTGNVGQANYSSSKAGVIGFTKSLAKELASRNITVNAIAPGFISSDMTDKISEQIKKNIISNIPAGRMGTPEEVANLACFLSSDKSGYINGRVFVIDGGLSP
Summary of the method: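 Recombinant PfFabG assayed in 20 mM HEPES pH 7.4, 150 mM NaCl, with NADPH cofactor and acetoacetyl-CoA substrate; DMSO at most 1% final. IC50 came from plotted dose-response curves.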

Fatty acid synthase = molecular target: T3, Fatty acid synthase (Plasmodium falciparum, UniProt Q965D7); experiment: Inhibition of Plasmodium falciparum FabZ by spectrophotometric analysis
T3 sequence (Q965D7 whole entry): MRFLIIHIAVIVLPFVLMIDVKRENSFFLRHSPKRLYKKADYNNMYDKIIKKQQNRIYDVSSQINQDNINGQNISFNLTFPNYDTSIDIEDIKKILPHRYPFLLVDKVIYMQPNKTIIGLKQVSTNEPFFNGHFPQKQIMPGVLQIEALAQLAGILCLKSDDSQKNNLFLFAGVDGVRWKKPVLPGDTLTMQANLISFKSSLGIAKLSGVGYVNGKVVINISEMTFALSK
Summary of the method: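 Recombinant PfFabZ (0.5 μg) with 25 μM crotonoyl-CoA in 20 mM HEPES pH 7.4, 150 mM NaCl; DMSO at most 1% final. Read at 263 nm for 2 min, with epigallocatechin gallate as reference. IC50 came from plotted dose-response curves.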

L6 = experiment: Cytotoxicity against rat L6 cells after 72 hrs by microplate fluorometric analysis; assay type: cell-based; conditions: L6, 72 h
Plasmodium yoelii [5] = experiment: Antimalarial activity against liver stages of Plasmodium yoelii expressing GFP infected in human HepG2:CD81 cells after 43 hrs by flow cytometry; assay type: functional, organism-based
Summary of the method: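 HepG2:CD81 cells seeded on attachment matrix in DMEM/F12 with FBS, infected next day with 50,000 PyGFP sporozoites dissected from mosquitoes 14 days post blood meal. Compound added 2 h later from 10 mM DMSO stocks, tested at 10 to 100 μM, medium changed at 24 h, grown a further 43 h at 37 °C. GFP-positive cells counted by flow cytometry with 7-AAD; atovaquone as positive control.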

Plasmodium yoelii [6] = experiment: Antimalarial activity against liver stages of Plasmodium yoelii expressing GFP infected in human HepG2:CD81 cells after 43 hrs by immunofluorescence analysis; assay type: functional, organism-based
Summary of the method: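 P. yoelii sporozoite-infected subconfluent HepG2:CD81 cells were kept at 37 °C in 5% CO2 and exposed to compound at up to 25 μg/ml in complete medium. After 43 h they were formalin-fixed and stained with anti-Plasmodium HSP70 mouse mAb plus rabbit anti-UIS4 or anti-FabI. About 20–25 parasites per treatment were sized at 20X against DMSO controls. The normalized reduction was used for IC50 estimation.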

Plasmodium falciparum [7] = experiment: Selectivity ratio of IC50 for Plasmodium falciparum FabG to IC50 for Plasmodium falciparum FabZ
Plasmodium falciparum [8] = experiment: Selectivity ratio of IC50 for Plasmodium falciparum FabG to IC50 for Plasmodium falciparum FabI

Row | SMILES | IC50 [1] [µM] | IC50 (Plasmodium falciparum [2]) [µg/mL] | IC50 (Leishmania donovani) [µg/mL] | IC50 [3] [µg/mL] | IC50 (Trypanosoma cruzi) [µg/mL] | IC50 [4] [µM] | IC50 (Fatty acid synthase) [µM] | IC50 (L6) [µg/mL] | IC50 (Plasmodium yoelii [5]) [µg/mL] | IC50 (Plasmodium yoelii [6]) [µg/mL] | Ratio IC50 (Plasmodium falciparum [7]) | Ratio IC50 (Plasmodium falciparum [8])
1 | CCCCCCCCCCCCCCCC(=O)O [PALMITIC ACID] | > 390 | 3.8 (≈ 14.8 µM) | 14.5 (≈ 56.5 µM) | 30.4 (≈ 119 µM) | > 30 | > 390 | > 390 | 52.7 (≈ 206 µM) | > 25 | > 25 | – | –
2 | O=C(Cn1ccnc1[N+](=O)[O-])NCc1ccccc1 [BENZNIDAZOLE] | – | – | – | – | 0.489 (≈ 1.88 µM) | – | – | – | – | – | – | –
3 | O=C(O[C@@H]1Cc2c(O)cc(O)cc2O[C@@H]1c1cc(O)c(O)c(O)c1)c1cc(O)c(O)c(O)c1 [EPIGALOCATECHIN GALLATE] | – | – | – | – | – | – | 0.0654 | – | – | – | – | –
4 | CCCCCCCCCCCCCCCCOP(=O)([O-])OCC[N+](C)(C)C [MILTEFOSINE] | – | – | 0.26 (≈ 0.638 µM) | – | – | – | – | – | – | – | – | –
5 | COc1cc([C@@H]2c3cc4c(cc3[C@H](O)[C@H]3COC(=O)[C@H]23)OCO4)cc(OC)c1OC [PODOFILOX] | – | – | – | – | – | – | – | 0.004 (≈ 0.00965 µM) | – | – | – | –
6 | O=C1C(O)=C([C@H]2CC[C@H](c3ccc(Cl)cc3)CC2)C(=O)c2ccccc21 [ATOVAQUONE] | – | – | – | – | – | – | – | – | 0.0025 (≈ 0.00681 µM) | 0.00037 (≈ 0.00101 µM) | – | –
7 | CCCCCCCCCCC#CCCCC(=O)O | 12.3 | 6.6 (≈ 26.1 µM) | 13.4 (≈ 53.1 µM) | 25.5 (≈ 101 µM) | > 30 | > 396 | 55.5 | > 90 | > 25 | > 25 | 50 | 10
8 | CCCCCCCCCC#CCCCCC(=O)O | 14.3 | 22.5 (≈ 89.1 µM) | 9.8 (≈ 38.8 µM) | 31.7 (≈ 126 µM) | > 30 | > 396 | 47.5 | 30.3 (≈ 120 µM) | > 25 | > 25 | 50 | 10
9 | CCCCCCC#CCCCCCCCC(=O)O | 11.1 | – | 4.1 (≈ 16.2 µM) | 3.7 (≈ 14.7 µM) | > 30 | > 396 | 49.5 | 80.8 (≈ 320 µM) | > 25 | > 25 | 50 | 10
